{
  "source": "ChEMBL document CHEMBL5696442",
  "about": "“Discovery of type II inhibitors of TGFβ-activated kinase 1 (TAK1) and mitogen-activated protein kinase kinase kinase kinase 2 (MAP4K2)” (J Med Chem, 2015)",
  "key": {"[1]": {"target": "cAMP-dependent protein kinase catalytic subunit PRKX (Homo sapiens) (UniProt P51817)", "assay": "Inhibition of PRKX (unknown origin) at 1 uM by Ambit Kinomescan binding assay relative to control"}, "[2]": {"target": "T1, NUAK family SNF1-like kinase 1 (Homo sapiens) (UniProt O60285)", "T1 sequence (whole entry)": "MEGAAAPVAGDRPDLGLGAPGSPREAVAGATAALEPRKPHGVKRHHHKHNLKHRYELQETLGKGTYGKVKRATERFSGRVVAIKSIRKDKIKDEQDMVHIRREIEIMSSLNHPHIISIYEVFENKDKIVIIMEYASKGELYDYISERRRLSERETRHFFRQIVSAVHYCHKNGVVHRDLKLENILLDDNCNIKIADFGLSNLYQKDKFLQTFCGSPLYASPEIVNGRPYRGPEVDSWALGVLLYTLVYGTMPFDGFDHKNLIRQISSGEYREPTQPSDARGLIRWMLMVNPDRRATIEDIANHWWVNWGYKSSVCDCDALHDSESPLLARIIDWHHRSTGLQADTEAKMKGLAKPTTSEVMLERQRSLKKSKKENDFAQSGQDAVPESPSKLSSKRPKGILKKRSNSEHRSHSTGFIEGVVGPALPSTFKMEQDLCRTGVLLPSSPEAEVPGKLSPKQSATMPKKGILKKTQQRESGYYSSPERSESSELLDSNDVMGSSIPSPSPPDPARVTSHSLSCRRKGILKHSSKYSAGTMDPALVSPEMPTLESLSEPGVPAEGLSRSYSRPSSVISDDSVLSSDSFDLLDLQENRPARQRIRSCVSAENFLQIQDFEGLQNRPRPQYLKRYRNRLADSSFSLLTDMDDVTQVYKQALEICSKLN", "assay": "Inhibition of ARK5 (unknown origin) at 1 uM by Ambit Kinomescan binding assay relative to control"}, "[3]": {"target": "Serine/threonine-protein kinase MARK1 (Homo sapiens) (UniProt Q9P0L2)", "assay": "Inhibition of MARK1 Lys2 labeling site in human A-375 cells at 0.5 uM by KiNativ Profiling analysis relative to control", "format": "cell-based"}, "[4]": {"target": "Tyrosine-protein kinase Yes (Homo sapiens) (UniProt P07947)", "assay": "Inhibition of YES (unknown origin) at 1 uM by Ambit Kinomescan binding assay relative to control; values are per cent of control"}, "[5]": {"target": "T2, Phosphatidylinositol 5-phosphate 4-kinase type-2 beta (Homo sapiens) (UniProt P78356)", "T2 sequence (whole entry)": "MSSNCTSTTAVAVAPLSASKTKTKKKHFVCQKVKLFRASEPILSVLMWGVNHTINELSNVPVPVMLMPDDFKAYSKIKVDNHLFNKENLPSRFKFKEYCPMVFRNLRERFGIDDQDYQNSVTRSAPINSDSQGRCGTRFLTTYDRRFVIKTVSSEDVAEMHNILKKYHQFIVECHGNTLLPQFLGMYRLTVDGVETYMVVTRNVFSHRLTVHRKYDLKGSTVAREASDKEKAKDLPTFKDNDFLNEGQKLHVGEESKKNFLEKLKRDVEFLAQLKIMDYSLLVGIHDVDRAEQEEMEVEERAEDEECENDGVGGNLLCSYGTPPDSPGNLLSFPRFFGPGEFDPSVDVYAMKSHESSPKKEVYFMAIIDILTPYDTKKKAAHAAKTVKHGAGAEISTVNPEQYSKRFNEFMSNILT", "assay": "Inhibition of PIP5K2B (unknown origin) at 1 uM by Ambit Kinomescan binding assay relative to control; values are per cent of control"}, "[6]": {"target": "Serine/threonine-protein kinase mTOR (Homo sapiens) (UniProt P42345)", "assay": "Inhibition of MTOR (unknown origin) at 1 uM by Ambit Kinomescan binding assay relative to control"}, "[7]": {"target": "Ribosomal protein S6 kinase alpha-3 (Homo sapiens) (UniProt P51812)", "assay": "Inhibition of RSK2 domain1 Lys2 labeling site harbouring DLKPENILLDEEGHIK in human A-375 cells at 5 uM by KiNativ Profiling analysis relative to control", "format": "cell-based", "in_short": "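Live A375 melanoma cells treated with compound at 5 or 0.5 μM, then lysed. Lysate kinases were labeled with a lysine-reactive ATP or ADP-biotin probe. Inhibition was read as protection of labeling sites from the probe.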"}, "[8]": {"target": "Mitogen-activated protein kinase kinase kinase 9 (Homo sapiens) (UniProt P80192)", "sequence (P80192 whole entry, looked up)": "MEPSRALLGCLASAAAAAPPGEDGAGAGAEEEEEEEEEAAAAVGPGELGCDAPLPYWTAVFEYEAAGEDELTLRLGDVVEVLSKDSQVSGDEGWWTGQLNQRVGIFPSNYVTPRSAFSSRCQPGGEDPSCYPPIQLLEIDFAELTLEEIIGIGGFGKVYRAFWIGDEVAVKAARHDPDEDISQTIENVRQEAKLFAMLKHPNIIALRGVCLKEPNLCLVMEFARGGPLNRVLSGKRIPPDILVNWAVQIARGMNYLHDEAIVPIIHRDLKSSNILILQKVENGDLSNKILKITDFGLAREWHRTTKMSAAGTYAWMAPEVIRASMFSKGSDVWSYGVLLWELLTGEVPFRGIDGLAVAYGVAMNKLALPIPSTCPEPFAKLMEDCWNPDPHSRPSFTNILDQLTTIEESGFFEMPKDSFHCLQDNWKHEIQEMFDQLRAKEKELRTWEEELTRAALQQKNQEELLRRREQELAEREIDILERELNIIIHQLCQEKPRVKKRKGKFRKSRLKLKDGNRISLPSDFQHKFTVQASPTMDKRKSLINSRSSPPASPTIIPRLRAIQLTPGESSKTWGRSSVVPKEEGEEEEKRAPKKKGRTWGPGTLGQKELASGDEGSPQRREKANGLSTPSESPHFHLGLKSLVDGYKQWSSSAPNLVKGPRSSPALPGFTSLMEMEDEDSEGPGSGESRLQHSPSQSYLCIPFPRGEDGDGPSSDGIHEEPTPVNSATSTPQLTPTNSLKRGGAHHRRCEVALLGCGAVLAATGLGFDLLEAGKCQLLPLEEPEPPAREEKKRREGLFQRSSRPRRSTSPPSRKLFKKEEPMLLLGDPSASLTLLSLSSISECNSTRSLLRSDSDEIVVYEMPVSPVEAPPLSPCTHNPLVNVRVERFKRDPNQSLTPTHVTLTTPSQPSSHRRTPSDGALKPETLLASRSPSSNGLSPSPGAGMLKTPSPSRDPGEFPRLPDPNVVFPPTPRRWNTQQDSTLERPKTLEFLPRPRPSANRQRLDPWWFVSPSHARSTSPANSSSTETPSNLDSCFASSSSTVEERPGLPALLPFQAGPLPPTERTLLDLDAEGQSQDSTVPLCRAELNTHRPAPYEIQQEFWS", "assay": "Inhibition of MLK1 (unknown origin) at 1 uM by Ambit Kinomescan binding assay relative to control; values are per cent of control"}, "[9]": {"target": "Tyrosine-protein kinase receptor UFO (Homo sapiens) (UniProt P30530)", "assay": "Inhibition of AXL (unknown origin) at 10 uM by Ambit Kinomescan binding assay", "in_short": "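In vitro ATP-site competition binding assay against a panel of over 420 kinases (KinomeScan), with compound tested at 10 or 1 μM.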"}, "[10]": {"target": "Dual specificity mitogen-activated protein kinase kinase 1 (Homo sapiens) (UniProt Q02750)", "sequence (Q02750 whole entry)": "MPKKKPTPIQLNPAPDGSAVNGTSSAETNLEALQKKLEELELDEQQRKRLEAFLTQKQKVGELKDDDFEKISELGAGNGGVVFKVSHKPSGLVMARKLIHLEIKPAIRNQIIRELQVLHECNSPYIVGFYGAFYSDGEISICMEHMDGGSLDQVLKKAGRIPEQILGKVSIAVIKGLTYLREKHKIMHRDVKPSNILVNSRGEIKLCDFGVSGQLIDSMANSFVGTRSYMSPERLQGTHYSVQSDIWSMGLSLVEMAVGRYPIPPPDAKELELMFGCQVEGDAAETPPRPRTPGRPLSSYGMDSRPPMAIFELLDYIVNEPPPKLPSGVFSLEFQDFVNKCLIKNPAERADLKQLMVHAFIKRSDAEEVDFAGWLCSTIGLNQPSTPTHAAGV", "assay": "Inhibition of MAP2K1 Lys1 labeling site in human A-375 cells at 0.05 uM by KiNativ Profiling analysis relative to control", "format": "cell-based"}, "[11]": {"target": "Serine/threonine-protein kinase N2 (Homo sapiens) (UniProt Q16513)", "sequence (Q16513 whole entry, looked up)": "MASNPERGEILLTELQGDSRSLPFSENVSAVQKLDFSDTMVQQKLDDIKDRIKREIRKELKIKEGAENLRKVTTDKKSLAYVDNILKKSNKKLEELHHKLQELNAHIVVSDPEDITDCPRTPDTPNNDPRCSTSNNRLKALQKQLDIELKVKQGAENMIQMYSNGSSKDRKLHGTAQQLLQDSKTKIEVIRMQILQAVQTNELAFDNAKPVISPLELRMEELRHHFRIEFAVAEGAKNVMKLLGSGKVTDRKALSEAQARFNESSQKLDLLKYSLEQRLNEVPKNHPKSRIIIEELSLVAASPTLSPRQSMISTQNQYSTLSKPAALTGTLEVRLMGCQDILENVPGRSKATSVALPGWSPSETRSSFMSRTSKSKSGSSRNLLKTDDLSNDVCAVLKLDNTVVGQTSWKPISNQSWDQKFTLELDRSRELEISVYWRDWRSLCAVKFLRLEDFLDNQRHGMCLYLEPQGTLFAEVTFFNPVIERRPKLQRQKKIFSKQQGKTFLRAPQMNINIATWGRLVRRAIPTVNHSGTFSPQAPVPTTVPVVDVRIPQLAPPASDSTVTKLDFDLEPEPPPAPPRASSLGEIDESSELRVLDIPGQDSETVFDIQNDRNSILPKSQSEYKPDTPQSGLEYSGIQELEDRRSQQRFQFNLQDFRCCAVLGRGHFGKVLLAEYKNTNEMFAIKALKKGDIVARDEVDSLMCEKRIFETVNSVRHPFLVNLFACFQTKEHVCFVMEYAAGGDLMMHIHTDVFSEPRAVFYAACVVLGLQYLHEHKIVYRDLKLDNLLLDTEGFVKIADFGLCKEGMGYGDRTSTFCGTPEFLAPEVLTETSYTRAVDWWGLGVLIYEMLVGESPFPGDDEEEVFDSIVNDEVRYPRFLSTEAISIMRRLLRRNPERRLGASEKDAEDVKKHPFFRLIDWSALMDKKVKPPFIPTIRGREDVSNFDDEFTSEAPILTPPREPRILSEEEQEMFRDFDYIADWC", "assay": "Inhibition of PKN2 (unknown origin) at 10 uM by Ambit Kinomescan binding assay"}, "[12]": {"target": "Serine/threonine-protein kinase TNNI3K (Homo sapiens) (UniProt Q59H18)", "sequence (Q59H18 whole entry)": "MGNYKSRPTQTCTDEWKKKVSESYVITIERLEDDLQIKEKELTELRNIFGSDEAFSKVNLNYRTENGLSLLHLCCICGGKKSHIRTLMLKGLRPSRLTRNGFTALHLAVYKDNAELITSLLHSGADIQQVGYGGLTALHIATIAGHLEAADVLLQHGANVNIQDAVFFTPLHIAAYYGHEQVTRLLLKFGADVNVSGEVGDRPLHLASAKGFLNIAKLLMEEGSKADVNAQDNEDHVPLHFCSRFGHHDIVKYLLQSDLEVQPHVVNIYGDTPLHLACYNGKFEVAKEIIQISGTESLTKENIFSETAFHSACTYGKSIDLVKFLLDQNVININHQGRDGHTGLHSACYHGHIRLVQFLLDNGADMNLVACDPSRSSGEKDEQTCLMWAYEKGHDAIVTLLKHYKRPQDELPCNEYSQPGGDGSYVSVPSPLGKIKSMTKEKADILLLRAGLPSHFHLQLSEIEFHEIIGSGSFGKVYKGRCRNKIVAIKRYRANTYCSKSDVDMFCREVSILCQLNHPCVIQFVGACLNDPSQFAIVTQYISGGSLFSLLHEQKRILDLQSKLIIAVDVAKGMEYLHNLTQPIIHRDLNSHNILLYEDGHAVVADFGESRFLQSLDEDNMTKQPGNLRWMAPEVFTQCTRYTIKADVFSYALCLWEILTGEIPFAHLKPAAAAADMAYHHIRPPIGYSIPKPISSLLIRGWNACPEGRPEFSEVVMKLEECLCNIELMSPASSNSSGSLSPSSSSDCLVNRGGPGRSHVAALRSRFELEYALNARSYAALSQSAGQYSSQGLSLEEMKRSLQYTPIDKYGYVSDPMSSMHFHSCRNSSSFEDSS", "assay": "Inhibition of TNNI3K (unknown origin) at 10 uM by Ambit Kinomescan binding assay relative to control; values are per cent of control"}, "[13]": {"target": "Cytoplasmic tyrosine-protein kinase BMX (Homo sapiens) (UniProt P51813)", "sequence (P51813 whole entry)": "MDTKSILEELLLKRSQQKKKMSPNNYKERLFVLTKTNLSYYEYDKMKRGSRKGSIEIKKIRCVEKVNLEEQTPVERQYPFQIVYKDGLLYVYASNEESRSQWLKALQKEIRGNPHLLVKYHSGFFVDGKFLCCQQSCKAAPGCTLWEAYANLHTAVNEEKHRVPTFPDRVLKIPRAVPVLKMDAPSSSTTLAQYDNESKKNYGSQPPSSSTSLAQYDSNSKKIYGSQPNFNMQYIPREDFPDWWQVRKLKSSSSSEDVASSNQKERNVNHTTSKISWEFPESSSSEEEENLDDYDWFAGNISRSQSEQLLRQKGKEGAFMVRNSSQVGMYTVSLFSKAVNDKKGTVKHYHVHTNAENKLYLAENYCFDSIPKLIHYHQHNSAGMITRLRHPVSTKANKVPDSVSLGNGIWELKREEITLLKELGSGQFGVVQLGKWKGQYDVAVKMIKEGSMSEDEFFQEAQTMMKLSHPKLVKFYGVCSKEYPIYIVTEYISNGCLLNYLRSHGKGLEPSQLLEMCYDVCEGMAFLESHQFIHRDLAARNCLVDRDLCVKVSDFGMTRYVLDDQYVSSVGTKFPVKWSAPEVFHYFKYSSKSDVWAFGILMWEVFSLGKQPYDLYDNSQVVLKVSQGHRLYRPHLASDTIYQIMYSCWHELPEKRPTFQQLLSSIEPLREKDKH", "assay": "Inhibition of BMX (unknown origin) at 10 uM by Ambit Kinomescan binding assay relative to control"}, "[14]": {"target": "Cyclin-dependent kinase 14 (Homo sapiens) (UniProt O94921)", "assay": "Inhibition of PFTAIRE1 Lys2 labeling site in human A-375 cells at 0.05 uM by KiNativ Profiling analysis relative to control"}, "[15]": {"target": "Calcium/calmodulin-dependent protein kinase type II subunit gamma (Homo sapiens) (UniProt Q13555)", "assay": "Inhibition of CaMK2g Lys2 labeling site in human Huh-7 cell lysate at 1 uM by KiNativ Profiling analysis relative to control", "format": "subcellular"}, "[16]": {"target": "Mitogen-activated protein kinase 14 (Homo sapiens, UniProt Q16539)", "sequence (Q16539 whole entry)": "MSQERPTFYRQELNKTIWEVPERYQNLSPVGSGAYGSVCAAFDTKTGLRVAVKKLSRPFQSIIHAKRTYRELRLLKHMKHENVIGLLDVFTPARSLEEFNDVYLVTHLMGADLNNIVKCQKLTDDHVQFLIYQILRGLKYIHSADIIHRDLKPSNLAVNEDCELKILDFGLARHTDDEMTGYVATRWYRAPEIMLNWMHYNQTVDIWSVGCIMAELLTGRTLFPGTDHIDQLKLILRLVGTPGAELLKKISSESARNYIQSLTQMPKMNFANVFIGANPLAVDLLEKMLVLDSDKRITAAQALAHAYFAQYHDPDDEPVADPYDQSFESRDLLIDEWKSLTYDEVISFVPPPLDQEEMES", "assay": "Inhibition of p38alpha Lys2 labeling site in human Huh-7 cells at 1 uM by KiNativ Profiling analysis relative to control", "format": "cell-based"}, "[17]": {"target": "Dual specificity mitogen-activated protein kinase kinase 1 (Homo sapiens) (UniProt Q02750)", "assay": "Inhibition of MAP2K1 Lys2 labeling site harbouring IMHRDVKPSNILVNSR in human Huh-7 cell lysate at 1 uM by KiNativ Profiling analysis relative to control", "format": "subcellular"}, "[18]": {"target": "Tyrosine-protein kinase CSK (Homo sapiens, UniProt P41240)", "sequence (P41240 2-450 limits assumed)": "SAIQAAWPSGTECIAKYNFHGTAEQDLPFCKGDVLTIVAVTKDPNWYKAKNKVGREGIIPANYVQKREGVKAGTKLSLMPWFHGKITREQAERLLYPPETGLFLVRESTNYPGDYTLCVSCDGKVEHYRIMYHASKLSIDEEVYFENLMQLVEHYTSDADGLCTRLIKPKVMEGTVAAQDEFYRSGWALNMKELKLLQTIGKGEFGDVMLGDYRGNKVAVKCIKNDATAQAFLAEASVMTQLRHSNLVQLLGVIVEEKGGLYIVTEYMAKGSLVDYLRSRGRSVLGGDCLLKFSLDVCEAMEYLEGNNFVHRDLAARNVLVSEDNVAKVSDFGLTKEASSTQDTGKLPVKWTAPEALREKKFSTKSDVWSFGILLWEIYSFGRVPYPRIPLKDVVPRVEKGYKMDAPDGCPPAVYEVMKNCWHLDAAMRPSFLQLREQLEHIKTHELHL", "assay": "Inhibition of CSK ACT labeling site harbouring VSDFGLTKEASSTQDTGK in human Huh-7 cell lysate at 1 uM by KiNativ Profiling analysis relative to control", "format": "subcellular"}, "[19]": {"target": "Serine/threonine-protein kinase ATR (Homo sapiens) (UniProt Q13535)", "assay": "Inhibition of ATR ATP labeling site in human Huh-7 cell lysate at 1 uM by KiNativ Profiling analysis relative to control", "format": "subcellular"}},
  "note": "Active and inactive are the calls of the source. No cut-off for these calls is given here.",
  "data": [
    {"molecule": "CCN1CCN(Cc2ccc(NC(=O)c3ccc(C)c(/C=C/c4cnc5[nH]ccc5c4OC)c3)cc2C(F)(F)F)CC1", "values": [
      {"measurement": "inhibition", "setting": "[1]", "result": 57, "unit": "%"},
      {"measurement": "inhibition", "setting": "[2]", "result": 100, "unit": "%"},
      {"measurement": "inhibition", "setting": "[3]", "result": 2.2, "unit": "%"},
      {"measurement": "percent of control", "setting": "[4]", "result": 2.2, "unit": "%"},
      {"measurement": "residual activity", "setting": "[5]", "result": 12, "unit": "%"},
      {"measurement": "inhibition", "setting": "[6]", "result": 100, "unit": "%"},
      {"measurement": "inhibition", "setting": "[7]", "result": 16.5, "unit": "%"},
      {"measurement": "residual activity", "setting": "[8]", "result": 4.7, "unit": "%"}
    ]},
    {"molecule": "CCN1CCN(Cc2ccc(NC(=O)c3ccc(C)c(Oc4ccnc5[nH]ccc45)c3)cc2C(F)(F)F)CC1", "values": [
      {"measurement": "inhibition", "setting": "[9]", "result": "inactive"},
      {"measurement": "inhibition", "setting": "[10]", "result": 2.9, "unit": "%"},
      {"measurement": "inhibition", "setting": "[11]", "result": "inactive"},
      {"measurement": "residual activity", "setting": "[12]", "result": 4.8, "unit": "%"},
      {"measurement": "inhibition", "setting": "[13]", "result": 2.4, "unit": "%"},
      {"measurement": "inhibition", "setting": "[14]", "result": 0.6, "unit": "%"}
    ]},
    {"molecule": "CNc1cc(Oc2cc(C(=O)Nc3cc(N4CCN(C)CC4)cc(C(F)(F)F)c3)ccc2C)ncn1", "values": [
      {"measurement": "inhibition", "setting": "[15]", "result": 0.7, "unit": "%"},
      {"measurement": "inhibition", "setting": "[16]", "result": 22.6, "unit": "%"},
      {"measurement": "inhibition", "setting": "[17]", "result": 23.6, "unit": "%"},
      {"measurement": "inhibition", "setting": "[18]", "result": 7.9, "unit": "%"},
      {"measurement": "inhibition", "setting": "[19]", "result": 5.1, "unit": "%"}
    ]}
  ]
}
